MEKK3 PB1 HTS: MEKK3-MEK5 PB1 interaction, increase or decrease. binding response (% of control), % at 10 µM. bead-based flow cytometry, Alexa488-MEK5 binding to MEKK3; actives lie on both sides; 0 = blocked by unlabeled MEK5, 100 = vehicle. Q99759. hit rate 1.4% among 290,000;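 active = binding response more than 3 SD above or below the average of its plate-row segment, actives on both sides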;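 also: Alexa488 bead fluorescence after subtracting the streptavidin-only scavenger bead signal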
Target sequence (Q99759 whole entry, looked up): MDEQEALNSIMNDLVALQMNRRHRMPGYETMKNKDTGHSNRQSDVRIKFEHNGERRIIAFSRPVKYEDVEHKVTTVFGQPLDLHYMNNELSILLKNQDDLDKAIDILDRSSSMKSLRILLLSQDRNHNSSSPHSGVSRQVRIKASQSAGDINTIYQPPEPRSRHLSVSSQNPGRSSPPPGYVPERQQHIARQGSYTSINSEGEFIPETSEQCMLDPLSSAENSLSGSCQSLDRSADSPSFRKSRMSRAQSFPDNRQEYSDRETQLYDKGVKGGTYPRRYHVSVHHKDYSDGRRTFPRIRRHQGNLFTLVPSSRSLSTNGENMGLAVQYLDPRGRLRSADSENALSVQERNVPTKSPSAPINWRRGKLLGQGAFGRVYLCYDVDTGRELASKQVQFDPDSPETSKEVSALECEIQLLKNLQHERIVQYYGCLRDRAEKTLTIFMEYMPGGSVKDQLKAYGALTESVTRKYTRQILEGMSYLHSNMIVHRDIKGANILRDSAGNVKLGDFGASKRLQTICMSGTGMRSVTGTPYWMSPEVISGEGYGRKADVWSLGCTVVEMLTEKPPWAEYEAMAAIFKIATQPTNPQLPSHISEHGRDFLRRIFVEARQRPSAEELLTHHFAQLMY
Apaf-1 inh: inhibitors of human Apaf-1 apoptosome; inhibition, % at 20 µM; hit rate 0.71% among 330,000; reconstituted apoptosome caspase-3 activity, DEVD-Rh110 fluorescence; O14727; active = inhibition of at least 40% at 20 µM;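 also: plate controls were DMSO wells for no effect and DEVD-CHO caspase inhibitor wells for full effect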
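Assay system – apoptosome proteins · Medium – Hepes buffer, pH 7.5 · Also added – cytochrome c with DEVD-Rh110 · Timing – 30 min compound preincubation, 50 min activation, room temperature · Detection – Rh110 fluorescence, excitation 480 nm, emission 540 nm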
MEKK2 mut-MEK5: signal of MEK5 binding to mutant human MEKK2 PB1 domain; bead flow cytometry, Alexa488-MEK5 binding to MEKK2 mutant; percent response, % at 10 µM; hit rate 0.35% among 290,000; AID 1530; in the data active = percent response above about 24%, passing the limit was not always enough
DSG3 Ab inh: human desmoglein-3 autoantibody binding inhibition; hit rate 0.48% among 310,000; binding (percent of control), % at 10 µM; DSG3-coupled beads, scFv-anti-DSG3-GFP binding, flow cytometry; hits give low values; AID 588358;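 active = binding more than 3 SD below its plate's average and above zero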;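 also: hits lower antibody fragment binding to DSG3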
UBC13 inh: blocks human UBC13 polyubiquitin chain formation; P61088; TR-FRET; inhibition, % at 20 µM; hit rate 0.47% among 330,000; in the data active = inhibition above about 45%, passing the limit was not always enough
MEKK2 WT-MEK5: raises or lowers MEK5 binding to wildtype human MEKK2 PB1 domain; binding response (% of control), % at 10 µM; hit rate 1.1% among 290,000; bead flow cytometry, Alexa488-MEK5 binding to MEKK2 WT; actives lie on both sides; in the data active = binding response below about 67% or above about 130%
MEKK2wt confirm: raises or lowers MEK5 binding to wildtype human MEKK2, retest; bead flow cytometry, Alexa488-MEK5 binding to MEKK2 WT; actives lie on both sides; AID 1892; hit rate 2.4% among 5,900; shares compounds with MEKK3 PB1 HTS; binding response (% of control), % at 10 µM; in the data active = binding response below about 16% or above about 210%; inactive = in between
MEKK2mut-MEK5: signal of MEK5 binding to mutant human MEKK2, retest. shares compounds with MEKK3 PB1 HTS. bead flow cytometry, Alexa488-MEK5 binding to MEKK2 mutant. percent response, % at 10 µM. hit rate 2% among 5,900. AID 1893; in the data active = percent response mostly above about 71%, no sharp cut-off; inactive = mostly below about 38%;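 also: higher means compound restores mutant binding toward wildtype level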
MEKK3 confirm: confirmation of inhibitors of MEK5 binding to human MEKK3 | shares compounds with MEKK3 PB1 HTS | bead flow cytometry, Alexa488-MEK5 binding to MEKK3; hits give low values | binding response (% of control), % at 10 µM | hit rate 1.8% among 5,900 | AID 1894;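 active = binding response below 72% of control, or above a set upper limit, though filed actives all read lower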;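 also: 100% = DMSO only wells and 0% = binding blocked by excess unlabeled MEK5; lower values mean stronger disruption of MEK5 binding to MEKK3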
* marks the source's active call; other numbers are inactive results; [ ] = another dose, or the depositor's remark. An excerpt weighted towards active compounds, which were near 3.2% of everything screened.

Cc1ccc(-n2nc(-c3ccccc3)cc2Nc2ccccc2N)cc1 was read as MEKK3 PB1 HTS 139*, Apaf-1 inh 13, MEKK2 mut-MEK5 1, DSG3 Ab inh 129, UBC13 inh 18, MEKK2 WT-MEK5 113, MEKK2wt confirm 100, MEKK2mut-MEK5 -8 and MEKK3 confirm 101.
CCOc1ccc(C(=O)Nc2ccccc2C#N)cc1[N+](=O)[O-] was read as MEKK3 PB1 HTS 98, Apaf-1 inh -5, MEKK2 mut-MEK5 -2, DSG3 Ab inh 102, UBC13 inh 3 and MEKK2 WT-MEK5 92.
C=CCn1c(=S)sc2c(=O)[nH]cnc21 was read as MEKK3 PB1 HTS 133*, Apaf-1 inh -6, MEKK2 mut-MEK5 26, DSG3 Ab inh 104, UBC13 inh -7, MEKK2 WT-MEK5 128, MEKK2wt confirm 103, MEKK2mut-MEK5 8 and MEKK3 confirm 107.
For Cn1c(=O)c2c(ncn2CCCc2ccccc2)n(C)c1=O the results were MEKK3 PB1 HTS 98, Apaf-1 inh 7, MEKK2 mut-MEK5 -1, DSG3 Ab inh 107, UBC13 inh 0 and MEKK2 WT-MEK5 96.
CCN(CC)C(=S)Nc1ccc(OC)cc1 was read as MEKK3 PB1 HTS 155*, Apaf-1 inh 6, MEKK2 mut-MEK5 1, DSG3 Ab inh 127, UBC13 inh -9, MEKK2 WT-MEK5 113, MEKK2wt confirm 103, MEKK2mut-MEK5 2 and MEKK3 confirm 104.
`CCN(CC)CCCNC(=O)c1cc2c(-c3ccc(Cl)cc3)nn(C)c2s1` gave MEKK3 PB1 HTS 122*, Apaf-1 inh 38, MEKK2 mut-MEK5 29*, DSG3 Ab inh 92, UBC13 inh 39, MEKK2 WT-MEK5 218*, MEKK2wt confirm 154, MEKK2mut-MEK5 26 and MEKK3 confirm 104.
For COc1ccc2[nH]c(C(=O)N3CCN(Cc4ccccc4)CC3)cc2c1OC the results were MEKK3 PB1 HTS 103, Apaf-1 inh 8, MEKK2 mut-MEK5 5, DSG3 Ab inh 106, UBC13 inh 11 and MEKK2 WT-MEK5 102.
`CCCC1(c2ccccc2)NC(=O)N(CC(=O)Nc2cc(C)on2)C1=O` (stereo unspecified) gave MEKK3 PB1 HTS 65*[inhibitor], Apaf-1 inh 3, MEKK2 mut-MEK5 -3, DSG3 Ab inh 104, UBC13 inh -4, MEKK2 WT-MEK5 80, MEKK2wt confirm 91, MEKK2mut-MEK5 -5 and MEKK3 confirm 97.
Screening COc1cccc(NC(=O)CSc2nnc(-c3ccc(C)cc3)o2)c1 returned MEKK3 PB1 HTS 82*[inhibitor], Apaf-1 inh 0, MEKK2 mut-MEK5 -6, DSG3 Ab inh 93, UBC13 inh -1, MEKK2 WT-MEK5 84, MEKK2wt confirm 104, MEKK2mut-MEK5 3 and MEKK3 confirm 102.
COc1ccc(NC(=O)C2CCN(S(=O)(=O)c3cccc4nonc34)CC2)cc1 was read as MEKK3 PB1 HTS 101, Apaf-1 inh 0, MEKK2 mut-MEK5 0, DSG3 Ab inh inconclusive, UBC13 inh 4 and MEKK2 WT-MEK5 99.
`CCOc1cc(C)c(Cl)cc1S(=O)(=O)NCc1ccc2c(c1)OCO2` gave MEKK3 PB1 HTS 81*[inhibitor], Apaf-1 inh 9, MEKK2 mut-MEK5 -8, UBC13 inh 2, MEKK2 WT-MEK5 88, MEKK2wt confirm 102, MEKK2mut-MEK5 2 and MEKK3 confirm 103.
Screening COc1ccccc1Nc1nc2ccc(C)cc2n2cnnc12 returned MEKK3 PB1 HTS 96, Apaf-1 inh 22, MEKK2 mut-MEK5 1, DSG3 Ab inh 88, UBC13 inh 9 and MEKK2 WT-MEK5 94.
Screening CSc1nc2c(c(=O)[nH]1)C(c1ccccc1)C1=C(CC(C)(C)CC1=O)N2 (stereo unspecified) returned MEKK3 PB1 HTS 131*, Apaf-1 inh 6, MEKK2 mut-MEK5 4, DSG3 Ab inh 103, UBC13 inh 12, MEKK2 WT-MEK5 121, MEKK2wt confirm 104, MEKK2mut-MEK5 4 and MEKK3 confirm 111.
For CC(=O)Nc1ccccc1C(=O)C(=O)Nc1cccc(C(=O)NCc2ccccc2)c1 the results were MEKK3 PB1 HTS 96, Apaf-1 inh 0, MEKK2 mut-MEK5 -2, DSG3 Ab inh 98, UBC13 inh -5 and MEKK2 WT-MEK5 95.
`COC(=O)c1ccc(CSc2nc3ccccc3c(=O)n2-c2ccccc2)o1` gave MEKK3 PB1 HTS 102, Apaf-1 inh 17, MEKK2 mut-MEK5 -2, DSG3 Ab inh 96, UBC13 inh 8 and MEKK2 WT-MEK5 96.
`CCOC(=O)c1c2c(n(Cc3ccccc3)c1C)C(=O)C(=O)c1ccccc1-2` gave DSG3 Ab inh 91.
Screening O=c1[nH]c(/C=C/c2cccc3ccccc23)nc2ccccc12 returned MEKK3 PB1 HTS 99, Apaf-1 inh 10, MEKK2 mut-MEK5 1, DSG3 Ab inh 100, UBC13 inh -6 and MEKK2 WT-MEK5 95.
Screening N#Cc1nc(-c2ccccc2)oc1NCCN1CCCCC1 returned MEKK3 PB1 HTS 2.0*[inhibitor], Apaf-1 inh 4, MEKK2 mut-MEK5 -21, DSG3 Ab inh inconclusive, UBC13 inh 14, MEKK2 WT-MEK5 3.0*[inhibitor], MEKK2wt confirm 108, MEKK2mut-MEK5 2 and MEKK3 confirm 104.
Screening COc1ccc(CCNC(=S)Nc2ccc(C(C)C)cc2)cc1 returned MEKK3 PB1 HTS 134*, Apaf-1 inh 15, MEKK2 mut-MEK5 25, DSG3 Ab inh 103, UBC13 inh 4, MEKK2 WT-MEK5 115, MEKK2wt confirm 101, MEKK2mut-MEK5 -4 and MEKK3 confirm 96.
For O=C(C1=C(O)C(=O)N(Cc2ccco2)C1c1cccc(O)c1)c1ccco1 (stereo unspecified) the results were MEKK3 PB1 HTS 105, Apaf-1 inh 4, MEKK2 mut-MEK5 4, DSG3 Ab inh 99, UBC13 inh 0 and MEKK2 WT-MEK5 103.
CC(C)C[C@H](NC(=O)N1CCn2c1nc1ccccc12)C(=O)N[C@H](Cc1ccccc1)C(=O)O was read as MEKK3 PB1 HTS 101, Apaf-1 inh 1, MEKK2 mut-MEK5 2, DSG3 Ab inh 99, UBC13 inh -3 and MEKK2 WT-MEK5 97.
For COc1cccc(NC(=O)C2CCCN2C(=O)Nc2ccccc2F)c1 (stereo unspecified) the results were MEKK3 PB1 HTS 1.0*[inhibitor], Apaf-1 inh -10, MEKK2 mut-MEK5 -21, DSG3 Ab inh 102, UBC13 inh 6, MEKK2 WT-MEK5 -2.0*[inhibitor], MEKK2wt confirm 99, MEKK2mut-MEK5 -1 and MEKK3 confirm 100.
Screening Cn1cnnc1Sc1ccc(C(=O)OCC(=O)Nc2cc(Cl)cc(Cl)c2)cc1[N+](=O)[O-] returned MEKK3 PB1 HTS 137*, Apaf-1 inh 8, MEKK2 mut-MEK5 3, DSG3 Ab inh 99, UBC13 inh 16, MEKK2 WT-MEK5 119, MEKK2wt confirm 124, MEKK2mut-MEK5 15 and MEKK3 confirm 99.

From PubChem
